In ChEMBL document CHEMBL4765230, “Discovery of Orally Efficacious Phosphoinositide 3-Kinase δ Inhibitors with Improved Metabolic Stability” (J Med Chem, 2016):

How the values were obtained:
[1] = biological target: PI3-kinase p110-delta/p85-alpha (Homo sapiens, UniProt O00329); assay: Inhibition of human full length PI3K p110delta/p85alpha using […] as substrate measured after 30 mins by TR-FRET assay; assay type: protein-complex assay
[2] = biological target: PI3-kinase p110-alpha/p85-alpha (Homo sapiens, UniProt P42336); assay: Inhibition of human full length PI3K p110alpha/p85alpha using […] as substrate measured after 30 mins by TR-FRET assay; assay type: protein-complex assay
PI3K p110 beta/p85 alpha = PI3K p110 beta/p85 alpha (Homo sapiens, UniProt P42338); assay: Inhibition of recombinant human full-length N-terminal His-tagged PI3K p110beta/p85alpha using […] as substrate measured after 30 mins by TR-FRET assay; assay type: protein-complex assay
[3] = biological target: Phosphatidylinositol 4,5-bisphosphate 3-kinase catalytic subunit gamma isoform (Homo sapiens, UniProt P48736); assay: Inhibition of human full length PI3K p110gamma using […] as substrate measured after 30 mins by TR-FRET assay
[4] = Chemical stability of the compound at pH 2 phosphate buffer assessed as time required for 50% hydrolytic degradation at 100 ug/ml and 40 degreeC by UPLC-UV analysis; assay type: physicochemical; conditions: dose 100 µg/ml, read-out: Time (converted)
Method in brief: (§1)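 Compound diluted from acetonitrile or DMSO stock to 100 μg/mL final in 50 mM phosphate buffer, pH 2 (or pH 7), ionic strength 0.15 M NaCl, 40 °C in autosampler. Timed injections analysed by reverse-phase UPLC-UV (220 nm); pseudo-first-order kobs from ln c vs time; t50 and t90 calculated.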

[5] = Chemical stability of the compound at pH 2 phosphate buffer assessed as time required for 90% hydrolytic degradation at 100 ug/ml and 40 degreeC by UPLC-UV analysis; assay type: physicochemical; conditions: in the assay text read “10% hydrolytic degradation” for “90% hydrolytic degradation”, dose 100 µg/ml; method in brief: as §1
[6] = Chemical stability assessed as time taken for hydrolytic degradation at pH 2; assay type: physicochemical; conditions: buffer; method in brief: as §1
[7] = Clearance in rat at 1 mg/kg, iv; assay type: ADME, organism-based; conditions: in vivo
[8] = Drug degradation assessed as acid-mediated compound hydrolysis at 40 degreeC measured at 3 hrs; assay type: physicochemical; conditions: read-out: Drug degradation; method in brief: as §1
[9] = biological target: T1, Phosphatidylinositol 4,5-bisphosphate 3-kinase catalytic subunit delta isoform (Homo sapiens, UniProt O00329); assay: Inhibition of PI3Kdelta in human whole blood assessed as reduction in anti-FCepsilonR1 mAb-stimulated basophil activation preincubated for 60 mins followed by anti-FCepsilonR1 mAb stimulation and measured after 25 mins by flow cytometry analysis; assay type: tissue-based
T1 sequence (O00329 whole entry): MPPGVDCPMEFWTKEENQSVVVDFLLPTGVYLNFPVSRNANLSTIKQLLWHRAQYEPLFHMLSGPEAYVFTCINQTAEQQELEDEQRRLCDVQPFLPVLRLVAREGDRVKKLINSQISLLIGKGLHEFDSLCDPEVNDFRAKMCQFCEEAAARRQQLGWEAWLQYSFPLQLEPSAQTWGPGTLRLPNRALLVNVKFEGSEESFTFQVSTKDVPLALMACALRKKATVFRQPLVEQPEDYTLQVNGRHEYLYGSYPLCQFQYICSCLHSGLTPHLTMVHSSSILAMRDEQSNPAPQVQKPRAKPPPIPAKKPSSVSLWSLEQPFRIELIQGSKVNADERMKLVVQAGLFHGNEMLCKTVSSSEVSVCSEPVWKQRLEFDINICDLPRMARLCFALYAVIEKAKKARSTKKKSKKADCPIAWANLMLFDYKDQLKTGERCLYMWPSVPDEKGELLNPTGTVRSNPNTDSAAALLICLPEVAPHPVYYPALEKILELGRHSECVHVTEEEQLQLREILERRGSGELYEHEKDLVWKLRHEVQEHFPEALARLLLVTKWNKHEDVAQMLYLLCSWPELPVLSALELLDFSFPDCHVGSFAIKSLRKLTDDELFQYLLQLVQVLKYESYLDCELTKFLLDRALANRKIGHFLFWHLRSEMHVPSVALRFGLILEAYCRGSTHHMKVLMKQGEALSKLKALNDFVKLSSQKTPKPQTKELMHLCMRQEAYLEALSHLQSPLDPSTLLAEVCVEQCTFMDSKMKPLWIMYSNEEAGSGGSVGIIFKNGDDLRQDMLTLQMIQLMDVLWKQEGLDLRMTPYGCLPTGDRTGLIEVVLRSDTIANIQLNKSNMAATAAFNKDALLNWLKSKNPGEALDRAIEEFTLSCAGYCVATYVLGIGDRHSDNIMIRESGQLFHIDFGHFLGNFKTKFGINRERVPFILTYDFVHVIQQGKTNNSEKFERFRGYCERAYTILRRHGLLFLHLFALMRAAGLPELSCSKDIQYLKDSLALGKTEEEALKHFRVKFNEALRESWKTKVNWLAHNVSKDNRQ

[10] = Clearance in dog at 1 mg/kg, iv; assay type: ADME, organism-based, Canis lupus familiaris; conditions: in vivo
[11] = Volume of distribution at steady state in rat at 1 mg/kg, iv; assay type: ADME, organism-based; conditions: in vivo, read-out: Vdss
Method in brief: (§2)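 Rats and dog received 1 mg/kg intravenously, formulated in 12% w/v Captisol in water. Volume of distribution was taken at steady state from the iv plasma profile. Three animals per dosing route.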

[12] = Volume of distribution at steady state in dog at 1 mg/kg, iv; assay type: ADME, organism-based, Canis lupus familiaris; conditions: in vivo, read-out: Vdss; method in brief: as §2
[13] = Oral bioavailability in rat at 5 mg/kg; assay type: ADME, organism-based; conditions: in vivo
[14] = Selectivity index, ratio of IC50 for inhibition of recombinant human full-length N-terminal His-tagged PI3K p110beta/p85alpha to IC50 for inhibition of human full length PI3K p110delta/p85alpha
[15] = Selectivity index, ratio of IC50 for inhibition of human full length PI3K p110alpha/p85alpha to IC50 for inhibition of human full length PI3K p110delta/p85alpha
[16] = Selectivity index, ratio of IC50 for inhibition of human full length PI3K p110gamma to IC50 for inhibition of human full length PI3K p110delta/p85alpha
[17] = Half life of the compound; assay type: physicochemical
[18] = Chemical stability of the compound under aqueous acidic condition; assay type: physicochemical; conditions: buffer; method in brief: as §1
[19] = Thermal stability of compound assessed as half life at 40 degreeC measured over 72 hrs by HPLC analysis; assay type: physicochemical
[20] = Drug degradation at low pH; assay type: physicochemical; method in brief: as §1
[21] = Clearance in cynomolgus monkey at 1 mg/kg, iv; assay type: ADME, organism-based, Macaca fascicularis; conditions: in vivo
[22] = Volume of distribution at steady state in cynomolgus monkey at 1 mg/kg, iv; assay type: ADME, organism-based, Macaca fascicularis; conditions: in vivo, read-out: Vdss
[23] = Half life in rat at 1 mg/kg, iv; assay type: ADME, organism-based; conditions: in vivo
[24] = Half life in dog at 1 mg/kg, iv; assay type: ADME, organism-based, Canis lupus familiaris; conditions: in vivo
[25] = Half life in cynomolgus monkey at 1 mg/kg, iv; assay type: ADME, organism-based, Macaca fascicularis; conditions: in vivo

Chain of Phosphatidylinositol 4,5-bisphosphate 3-kinase catalytic subunit gamma isoform (P48736 whole entry, canonical isoform): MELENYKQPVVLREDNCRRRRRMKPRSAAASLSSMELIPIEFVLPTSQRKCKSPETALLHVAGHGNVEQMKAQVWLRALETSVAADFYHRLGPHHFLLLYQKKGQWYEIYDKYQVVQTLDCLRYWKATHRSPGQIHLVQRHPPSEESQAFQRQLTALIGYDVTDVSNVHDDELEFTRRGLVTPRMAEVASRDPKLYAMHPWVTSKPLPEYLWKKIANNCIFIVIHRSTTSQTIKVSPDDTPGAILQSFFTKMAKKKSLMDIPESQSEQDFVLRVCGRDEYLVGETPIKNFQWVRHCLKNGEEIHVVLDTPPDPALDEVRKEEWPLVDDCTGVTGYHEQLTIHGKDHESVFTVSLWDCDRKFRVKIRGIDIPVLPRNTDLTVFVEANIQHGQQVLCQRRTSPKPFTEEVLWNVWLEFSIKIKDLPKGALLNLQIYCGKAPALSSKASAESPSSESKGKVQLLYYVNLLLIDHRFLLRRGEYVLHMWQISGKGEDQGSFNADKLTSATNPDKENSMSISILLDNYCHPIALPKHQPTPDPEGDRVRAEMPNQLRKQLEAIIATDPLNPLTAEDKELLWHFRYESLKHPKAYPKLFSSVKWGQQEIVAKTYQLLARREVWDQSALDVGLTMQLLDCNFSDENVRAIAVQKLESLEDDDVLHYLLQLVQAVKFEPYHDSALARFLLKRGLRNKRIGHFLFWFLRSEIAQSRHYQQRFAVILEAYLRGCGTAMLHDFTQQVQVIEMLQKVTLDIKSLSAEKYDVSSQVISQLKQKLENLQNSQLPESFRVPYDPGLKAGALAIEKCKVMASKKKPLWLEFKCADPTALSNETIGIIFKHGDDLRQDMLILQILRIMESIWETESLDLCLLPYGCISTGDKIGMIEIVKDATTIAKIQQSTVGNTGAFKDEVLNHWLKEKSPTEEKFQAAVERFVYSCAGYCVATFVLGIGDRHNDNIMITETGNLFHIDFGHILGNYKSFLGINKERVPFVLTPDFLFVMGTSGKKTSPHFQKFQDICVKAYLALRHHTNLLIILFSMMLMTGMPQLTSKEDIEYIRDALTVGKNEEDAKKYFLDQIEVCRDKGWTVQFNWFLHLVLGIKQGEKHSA
Chain of PI3-kinase p110-alpha/p85-alpha (P27986 whole entry): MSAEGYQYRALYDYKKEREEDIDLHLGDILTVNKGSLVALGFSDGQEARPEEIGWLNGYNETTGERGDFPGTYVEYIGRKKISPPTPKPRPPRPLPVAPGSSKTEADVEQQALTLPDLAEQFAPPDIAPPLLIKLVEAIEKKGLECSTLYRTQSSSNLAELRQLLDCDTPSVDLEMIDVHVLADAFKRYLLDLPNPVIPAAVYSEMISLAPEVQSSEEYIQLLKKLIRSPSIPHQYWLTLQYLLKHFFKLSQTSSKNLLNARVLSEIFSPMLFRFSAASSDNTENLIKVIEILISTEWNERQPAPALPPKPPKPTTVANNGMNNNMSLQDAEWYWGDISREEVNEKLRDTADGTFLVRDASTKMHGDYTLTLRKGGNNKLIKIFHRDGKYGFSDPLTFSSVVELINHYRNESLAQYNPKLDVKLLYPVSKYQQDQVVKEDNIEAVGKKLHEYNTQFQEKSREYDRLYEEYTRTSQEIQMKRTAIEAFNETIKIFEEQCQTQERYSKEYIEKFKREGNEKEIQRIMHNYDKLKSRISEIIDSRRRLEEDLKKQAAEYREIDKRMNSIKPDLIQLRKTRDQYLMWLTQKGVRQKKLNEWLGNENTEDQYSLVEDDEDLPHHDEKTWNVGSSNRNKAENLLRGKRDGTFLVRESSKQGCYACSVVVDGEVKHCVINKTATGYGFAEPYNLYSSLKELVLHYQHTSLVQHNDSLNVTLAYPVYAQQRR
Chain of PI3-kinase p110-alpha/p85-alpha (P42336 whole entry): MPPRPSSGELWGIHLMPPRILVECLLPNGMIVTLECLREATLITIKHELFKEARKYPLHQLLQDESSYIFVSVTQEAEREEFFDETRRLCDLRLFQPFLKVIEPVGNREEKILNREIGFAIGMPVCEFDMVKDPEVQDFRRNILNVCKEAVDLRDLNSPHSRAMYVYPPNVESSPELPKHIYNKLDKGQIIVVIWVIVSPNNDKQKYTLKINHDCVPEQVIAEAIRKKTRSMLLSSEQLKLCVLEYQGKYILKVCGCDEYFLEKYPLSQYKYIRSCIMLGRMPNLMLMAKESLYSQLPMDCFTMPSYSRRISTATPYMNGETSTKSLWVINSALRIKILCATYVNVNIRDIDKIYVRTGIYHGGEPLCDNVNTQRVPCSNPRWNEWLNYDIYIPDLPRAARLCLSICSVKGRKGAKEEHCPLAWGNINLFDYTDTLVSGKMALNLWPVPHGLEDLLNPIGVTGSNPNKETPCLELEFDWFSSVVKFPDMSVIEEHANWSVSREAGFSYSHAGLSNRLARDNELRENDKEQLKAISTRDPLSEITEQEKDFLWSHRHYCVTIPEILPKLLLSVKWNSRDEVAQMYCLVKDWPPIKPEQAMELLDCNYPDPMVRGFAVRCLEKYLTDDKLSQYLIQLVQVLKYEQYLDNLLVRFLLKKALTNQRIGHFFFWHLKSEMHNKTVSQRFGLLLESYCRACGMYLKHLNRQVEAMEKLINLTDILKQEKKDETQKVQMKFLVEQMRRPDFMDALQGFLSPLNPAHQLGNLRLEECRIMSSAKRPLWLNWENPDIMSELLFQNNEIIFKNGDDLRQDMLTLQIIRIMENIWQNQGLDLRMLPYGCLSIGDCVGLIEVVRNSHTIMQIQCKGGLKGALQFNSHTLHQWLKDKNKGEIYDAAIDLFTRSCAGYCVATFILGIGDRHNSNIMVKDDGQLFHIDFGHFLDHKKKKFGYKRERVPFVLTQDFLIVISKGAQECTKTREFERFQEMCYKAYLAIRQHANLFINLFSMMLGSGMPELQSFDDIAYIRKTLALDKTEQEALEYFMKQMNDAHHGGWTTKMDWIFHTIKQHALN
Chain of PI3K p110 beta/p85 alpha (P27986 whole entry, canonical isoform): as the sequence (P27986 whole entry) above
Chain of PI3K p110 beta/p85 alpha (P42338 whole entry, canonical isoform): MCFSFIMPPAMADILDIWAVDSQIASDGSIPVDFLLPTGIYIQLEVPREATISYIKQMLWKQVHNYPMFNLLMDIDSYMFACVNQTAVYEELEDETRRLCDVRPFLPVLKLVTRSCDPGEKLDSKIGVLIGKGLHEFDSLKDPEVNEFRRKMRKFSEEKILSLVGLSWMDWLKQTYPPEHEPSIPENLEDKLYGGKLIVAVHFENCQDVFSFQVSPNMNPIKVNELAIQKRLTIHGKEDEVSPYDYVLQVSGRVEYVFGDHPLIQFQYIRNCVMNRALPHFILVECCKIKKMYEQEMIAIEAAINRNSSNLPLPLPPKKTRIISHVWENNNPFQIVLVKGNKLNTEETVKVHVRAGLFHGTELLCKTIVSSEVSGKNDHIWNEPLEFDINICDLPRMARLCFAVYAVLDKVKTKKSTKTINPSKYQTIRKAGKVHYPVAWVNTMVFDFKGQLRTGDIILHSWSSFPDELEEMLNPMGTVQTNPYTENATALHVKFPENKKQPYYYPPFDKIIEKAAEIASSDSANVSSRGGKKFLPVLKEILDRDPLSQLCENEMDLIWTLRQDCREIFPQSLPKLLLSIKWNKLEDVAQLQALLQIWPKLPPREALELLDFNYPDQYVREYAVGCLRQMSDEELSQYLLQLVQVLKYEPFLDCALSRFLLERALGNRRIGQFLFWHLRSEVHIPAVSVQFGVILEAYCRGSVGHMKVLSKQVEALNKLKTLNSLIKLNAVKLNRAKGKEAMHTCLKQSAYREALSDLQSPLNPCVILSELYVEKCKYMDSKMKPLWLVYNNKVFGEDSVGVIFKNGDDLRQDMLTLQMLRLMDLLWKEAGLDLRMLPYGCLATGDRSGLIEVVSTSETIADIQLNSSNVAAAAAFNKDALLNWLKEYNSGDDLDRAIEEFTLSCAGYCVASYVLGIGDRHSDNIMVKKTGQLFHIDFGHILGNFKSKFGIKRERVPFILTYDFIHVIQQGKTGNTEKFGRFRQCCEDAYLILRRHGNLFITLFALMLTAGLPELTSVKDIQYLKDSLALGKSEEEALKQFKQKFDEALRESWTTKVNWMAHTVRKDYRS
Chain of PI3-kinase p110-delta/p85-alpha (P27986 whole entry, one chain of several): as the sequence (P27986 whole entry) above

IC50 [1] [nM] | IC50 [2] [nM] | IC50 (PI3K p110 beta/p85 alpha) [nM] | IC50 [3] [nM] | half-life at 100 ug/ml [4] [h] | Time [5] [h] | EC50 [9] [nM] | SMILES | further results
1.3 | 1600 | 350 | 160 | 20 | 3.1 | – | Cc1ncccc1-n1c([C@H](C)Nc2nc(N)nc(N)c2C#N)nc2cccc(Cl)c2c1=O (stereo in doubt; 23) | Time [6]: > 3 h
– | 770 | 46 | 51 | 19 | 2.8 | 0.5 | C[C@H](Nc1nc(N)nc(N)c1C#N)c1nc2c(F)ccc(Cl)c2c(=O)n1-c1cccnc1 | clearance [7]: 26.7 mL/min/kg; degraded at 3 h [8]: 10%; clearance [10]: 3.5 mL/min/kg; Vd [11]: 3.2 L/kg; Vd [12]: 0.51 L/kg; bioavailability [13]: 24%
– | 10000 | 2600 | 2300 | – | – | 7 | C[C@H](Nc1nc(N)nc(N)c1C#N)c1nc2cccc(Cl)c2c(=O)n1-c1cncc(C2CC2)c1 | –
– | 3100 | 440 | 120 | 20 | 2.9 | 0.5 | C[C@H](Nc1nc(N)nc(N)c1C#N)c1nc2c(F)ccc(Cl)c2c(=O)n1-c1cncc(F)c1 | clearance [7]: 17.7 mL/min/kg; clearance [10]: 5.17 mL/min/kg; Vd [11]: 1.4 L/kg; Vd [12]: 0.96 L/kg; bioavailability [13]: 46%
– | – | – | – | 34 | – | – | C[C@H](Nc1nc(N)nc(N)c1C#N)c1nc2cccc(F)c2c(=O)n1-c1cc(F)cc(F)c1 | Ratio IC50 [14]: 650; Ratio IC50 [15]: 1900; Ratio IC50 [16]: 180; half-life [17]: 34 h; Stabilty [18]: Stable
– | 3100 | 390 | 1100 | – | – | 5 | C[C@H](Nc1nc(N)nc(N)c1C#N)c1nc2c(Cl)cccc2c(=O)n1-c1cccnc1 | –
0.3 | 1200 | 120 | 25 | 30 | 4.6 | – | Cc1c(F)cncc1-n1c([C@H](C)Nc2nc(N)nc(N)c2C#N)nc2cccc(Cl)c2c1=O (stereo in doubt; 27) | half-life [19]: 1750 h; Time [6]: > 3 h
– | 9700 | 370 | 1300 | – | – | – | Cc1ccncc1-n1c([C@H](C)Nc2nc(N)nc(N)c2C#N)nc2cccc(Cl)c2c1=O (stereo in doubt; 26) | –
– | 1300 | 76 | 330 | 15 | 2.3 | 0.9 | C[C@H](Nc1nc(N)nc(N)c1C#N)c1nc2c(Cl)ccc(Cl)c2c(=O)n1-c1cccnc1 | –
– | 4020 | 770 | 940 | – | – | 11 | C[C@H](Nc1nc(N)nc(N)c1C#N)c1nc2c(F)ccc(F)c2c(=O)n1-c1cccnc1 | –
– | 880 | 21 | 70 | 23 | 3.5 | – | Cc1ccncc1-n1c([C@H](C)Nc2nc(N)nc(N)c2C#N)nc2cccc(Cl)c2c1=O (stereo in doubt; 25) | Time [6]: > 3 h
– | – | – | – | 3.6 | 0.5 | – | N#Cc1c(N)nc(N)nc1N[C@H](c1nc2cccc(Cl)c2c(=O)n1-c1cccnc1)C1CC1 | Drug degradation [20]: Active
– | 8300 | 1200 | 1200 | – | – | 4 | C[C@H](Nc1nc(N)nc(N)c1C#N)c1nc2cccc(Cl)c2c(=O)n1-c1cncc(Cl)c1 | –
– | 6800 | 440 | 650 | – | – | – | Cc1ncccc1-n1c([C@H](C)Nc2nc(N)nc(N)c2C#N)nc2cccc(Cl)c2c1=O (stereo in doubt; 24) | –
17 | 10000 | 4800 | 1300 | – | – | 21 | C[C@H](Nc1nc(N)nc(N)c1C#N)c1nc2cccc(Cl)c2c(=O)n1-c1cncc(C(F)(F)F)c1 | –
– | 10000 | 3000 | 830 | – | – | 3 | COc1cncc(-n2c([C@H](C)Nc3nc(N)nc(N)c3C#N)nc3cccc(Cl)c3c2=O)c1 | –
– | – | – | – | 4.3 | 0.65 | – | CC[C@H](Nc1nc(N)nc(N)c1C#N)c1nc2cccc(Cl)c2c(=O)n1-c1cccnc1 | Drug degradation [20]: Active
13 | 8700 | 3100 | 700 | – | – | 4 | C[C@H](Nc1nc(N)nc(N)c1C#N)c1nc2cccc(Cl)c2c(=O)n1-c1cncc(C#N)c1 | –
40 | 10000 | 1750 | 6900 | – | – | – | Cc1c(F)cncc1-n1c([C@H](C)Nc2nc(N)nc(N)c2C#N)nc2cccc(Cl)c2c1=O (stereo in doubt; 28) | –
2 | 1500 | 310 | 520 | 19 | 2.8 | 2 | CC[C@H](Nc1nc(N)nc(N)c1C#N)c1nc2c(F)ccc(Cl)c2c(=O)n1-c1cccnc1 | clearance [7]: 5 mL/min/kg; clearance [10]: 2.17 mL/min/kg; Vd [11]: 0.54 L/kg; Vd [12]: 0.3 L/kg; bioavailability [13]: 37%
– | 240 | 9.4 | – | 358 | – | 0.3 | C[C@H](Nc1nc(N)nc(N)c1C#N)c1nc2cccc(Cl)c2c(=O)n1-c1ccccc1 | Ratio IC50 [14]: 80; Ratio IC50 [15]: 2200; Ratio IC50 [16]: 60; half-life [17]: 358 h; Stabilty [18]: Stable
1.7 | 4300 | 740 | 150 | 3.6 | 0.5 | 1.2 | C[C@H](Nc1nc(N)nc(N)c1C#N)c1nc2cccc(Cl)c2c(=O)n1-c1cncc(F)c1 | Ratio IC50 [14]: 430; Drug degradation [20]: Active
– | 1030 | 100 | 72 | 2.7 | 0.2 | 0.9 | C[C@H](Nc1nc(N)nc(N)c1C#N)c1nc2cccc(Cl)c2c(=O)n1-c1cccnc1 | clearance [7]: 25 mL/min/kg; Ratio IC50 [14]: 160; clearance [10]: 3.33 mL/min/kg; clearance [21]: 1.67 mL/min/kg; Vd [11]: 1.9 L/kg; Vd [12]: 0.9 L/kg; Vd [22]: 0.5 L/kg; half-life [23]: 2.5 h; half-life [24]: 5.6 h; half-life [25]: 4.9 h; bioavailability [13]: 42%; Ratio IC50 [15]: 1700; Ratio IC50 [16]: 120
